# Results reported in ChEMBL document CHEMBL2413060, “Synthesis, biological evaluation and molecular docking studies of some pyrimidine derivatives” (2013).
# Key:
# Format in all cases: functional
# [1] = tested on: RPMI-8226; experiment: Cytotoxicity against human RPMI8226 cells assessed as growth inhibition at 10 uM; settings: read-out: GI
# Procedure, shortened: (§1)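 Single-dose screen on human tumour cell lines. Growth of treated cells is expressed as percent of untreated growth, plotted as a mean graph, and reported as percent growth inhibition.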
# [2] = tested on: Candida albicans; experiment: Antifungal activity against Candida albicans ATCC 2091 assessed as diameter of inhibition zone at 1 mg/ml after 48 hrs by cup diffusion method (reference value: 22 mm); settings: ATCC 2091, 48 h, read-out: DIZ
# [3] = tested on: Shigella flexneri; experiment: Antibacterial activity against Shigella flexneri ATCC 15391 assessed as diameter of inhibition zone at 1 mg/ml after 24 hrs by cup diffusion method (reference value: 17 mm); settings: ATCC 15391, 24 h, read-out: DIZ
# [4] = tested on: T47D; experiment: Cytotoxicity against human T47D cells
# Procedure, shortened: (§2)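 Five-dose in vitro screen on the full sixty human tumour cell line panel. Three response parameters derived per cell line: GI50, TGI and LC50, given in μM.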
# [5] = tested on: BT-549; experiment: Cytotoxicity against human BT549 cells
# [6] = tested on: Hs-578T; experiment: Cytotoxicity against human Hs578T cells
# [7] = tested on: NCI/ADR-RES; experiment: Cytotoxicity against human NCI/ADR-RES cells; procedure, shortened: as §2
# [8] = tested on: MCF7; experiment: Cytotoxicity against human MCF7 cells; procedure, shortened: as §2
# [9] = tested on: UO-31; experiment: Cytotoxicity against human UO31 cells
# Procedure, shortened: (§3)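 Five-dose in vitro screen across the full sixty-cell human tumour line panel. Three response parameters were derived from the dose-response data: GI50, TGI and LC50, expressed in μM/l.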
# [10] = tested on: TK-10; experiment: Cytotoxicity against human TK10 cells; procedure, shortened: as §3
# [11] = tested on: SN12C; experiment: Cytotoxicity against human SN12C cells; procedure, shortened: as §2
# [12] = tested on: ACHN; experiment: Cytotoxicity against human ACHN cells
# [13] = tested on: A498; experiment: Cytotoxicity against human A498 cells
# [14] = tested on: UACC-257; experiment: Cytotoxicity against human UACC257 cells; procedure, shortened: as §3
# [15] = tested on: SK-MEL-5; experiment: Cytotoxicity against human SK-MEL-5 cells; procedure, shortened: as §2
# [16] = tested on: SK-MEL-28; experiment: Cytotoxicity against human SK-MEL-28 cells; procedure, shortened: as §2
# [17] = tested on: Malme-3M; experiment: Cytotoxicity against human MALME-3M cells
# [18] = tested on: SNB-19; experiment: Cytotoxicity against human SNB19 cells; procedure, shortened: as §2
# [19] = tested on: SF-295; experiment: Cytotoxicity against human SF295 cells; procedure, shortened: as §2
# [20] = tested on: SF-539; experiment: Cytotoxicity against human SF539 cells; procedure, shortened: as §2
# [21] = tested on: SF-268; experiment: Cytotoxicity against human SF268 cells; procedure, shortened: as §2
# [22] = tested on: KM12; experiment: Cytotoxicity against human KM12 cells
# [23] = tested on: NCI-H522; experiment: Cytotoxicity against human NCI-H522 cells; procedure, shortened: as §2
# [24] = tested on: HCC 2998; experiment: Cytotoxicity against human HCC2998 cells
# [25] = tested on: NCI-H460; experiment: Cytotoxicity against human NCI-H460 cells; procedure, shortened: as §2
# [26] = tested on: NCI-H226; experiment: Cytotoxicity against human NCI-H226 cells; procedure, shortened: as §2
# [27] = tested on: A549; experiment: Cytotoxicity against human A549/ATCC cells
# [28] = tested on: MOLT-4; experiment: Cytotoxicity against human MOLT4 cells; procedure, shortened: as §2
# [29] = tested on: CCRF-CEM; experiment: Cytotoxicity against human CCRF-CEM cells
# [30] = tested on: HL-60(TB); experiment: Cytotoxicity against human HL-60(TB) cells
# Procedure, shortened: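 Run in the sixty human tumour cell line panel. The primary screen reports percent growth of treated cells, expressed as percentage growth inhibition. Compounds meeting the threshold inhibition criteria go on to the full-panel 5-dose assay, which gives three response parameters (GI50, TGI, LC50) in μM.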
# [31] = tested on: K562; experiment: Cytotoxicity against human K562 cells
# [32] = tested on: T47D; experiment: Cytotoxicity against human T47D cells assessed as growth inhibition at 10 uM; settings: read-out: GI; procedure, shortened: as §1
# [33] = tested on: BT-549; experiment: Cytotoxicity against human BT549 cells assessed as growth inhibition at 10 uM; settings: read-out: GI
# [34] = tested on: PC-3; experiment: Cytotoxicity against human PC3 cells assessed as growth inhibition at 10 uM; settings: read-out: GI; procedure, shortened: as §1
# [35] = tested on: MCF7; experiment: Cytotoxicity against human MCF7 cells assessed as growth inhibition at 10 uM; settings: read-out: GI; procedure, shortened: as §1
# [36] = tested on: CAKI-1; experiment: Cytotoxicity against human Caki1 cells assessed as growth inhibition at 10 uM; settings: read-out: GI
# [37] = tested on: ACHN; experiment: Cytotoxicity against human ACHN cells assessed as growth inhibition at 10 uM; settings: read-out: GI
# [38] = tested on: UACC-62; experiment: Cytotoxicity against human UACC62 cells assessed as growth inhibition at 10 uM; settings: read-out: GI
# Procedure, shortened: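 Single-dose screen in a sixty-cell human tumour line panel; percent growth of treated cells relative to untreated was read and reported as percentage growth inhibition, shown as a mean graph. Compounds meeting the threshold inhibition criteria went on to five-dose testing.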
# [39] = tested on: Malme-3M; experiment: Cytotoxicity against human MALME-3M cells assessed as growth inhibition at 10 uM; settings: read-out: GI
# [40] = tested on: NCI-H522; experiment: Cytotoxicity against human NCI-H522 cells assessed as growth inhibition at 10 uM; settings: read-out: GI; procedure, shortened: as §1
# [41] = tested on: HOP-92; experiment: Cytotoxicity against human HOP92 cells assessed as growth inhibition at 10 uM; settings: read-out: GI
# [42] = read-out: LC50 (the source's name)
smiles,measurement,setting,value
N#Cc1c(-c2ccccc2)nc(SCC2CO2)nc1N1CCOCC1 (configuration not stated),inhibition of growth at 10 µM,[1],52.1%
same,zone of inhibition at 1000 µg/mL,[2],22 mm
same,zone of inhibition at 1000 µg/mL,[3],18 mm
same,GI50,[4],3.59 µM
same,TGI,[4],22.5 µM
same,CC50,[4]; [42],> 100 µM
same,GI50,[5],3.22 µM
same,TGI,[5],> 100 µM
same,CC50,[5]; [42],> 100 µM
same,GI50,[6],1.15 µM
same,TGI,[6],6.09 µM
same,CC50,[6]; [42],> 100 µM
same,GI50,[7],11.8 µM
same,TGI,[7],> 100 µM
same,CC50,[7]; [42],> 100 µM
same,GI50,[8],3.92 µM
same,TGI,[8],> 100 µM
same,CC50,[8]; [42],> 100 µM
same,GI50,[9],7.57 µM
same,TGI,[9],> 100 µM
same,CC50,[9]; [42],> 100 µM
same,GI50,[10],4.63 µM
same,TGI,[10],> 100 µM
same,CC50,[10]; [42],> 100 µM
same,GI50,[11],16.4 µM
same,TGI,[11],> 100 µM
same,CC50,[11]; [42],> 100 µM
same,GI50,[12],3.23 µM
same,TGI,[12],> 100 µM
same,CC50,[12]; [42],> 100 µM
same,GI50,[13],1.06 µM
same,TGI,[13],5.28 µM
same,CC50,[13]; [42],> 100 µM
same,GI50,[14],50.7 µM
same,TGI,[14],> 100 µM
same,CC50,[14]; [42],> 100 µM
same,GI50,[15],17 µM
same,TGI,[15],> 100 µM
same,CC50,[15]; [42],> 100 µM
same,GI50,[16],5.45 µM
same,TGI,[16],98.3 µM
same,CC50,[16]; [42],> 100 µM
same,GI50,[17],2.56 µM
same,TGI,[17],> 100 µM
same,CC50,[17]; [42],> 100 µM
same,GI50,[18],84.5 µM
same,TGI,[18],> 100 µM
same,CC50,[18]; [42],> 100 µM
same,GI50,[19],1.46 µM
same,TGI,[19],20.4 µM
same,CC50,[19]; [42],> 100 µM
same,GI50,[20],19.8 µM
same,TGI,[20],> 100 µM
same,CC50,[20]; [42],> 100 µM
same,GI50,[21],13 µM
same,TGI,[21],> 100 µM
same,CC50,[21]; [42],> 100 µM
same,GI50,[22],27.1 µM
same,TGI,[22],> 100 µM
same,CC50,[22]; [42],> 100 µM
same,GI50,[23],72.5 µM
same,TGI,[23],> 100 µM
same,CC50,[23]; [42],> 100 µM
same,GI50,[24],0.253 µM
same,TGI,[24],18.2 µM
same,CC50,[24]; [42],> 100 µM
same,GI50,[25],10.3 µM
same,TGI,[25],> 100 µM
same,CC50,[25]; [42],> 100 µM
same,GI50,[26],10.1 µM
same,TGI,[26],> 100 µM
same,CC50,[26]; [42],> 100 µM
same,GI50,[27],27.9 µM
same,TGI,[27],> 100 µM
same,CC50,[27]; [42],> 100 µM
same,GI50,[28],28.9 µM
same,TGI,[28],> 100 µM
same,CC50,[28]; [42],> 100 µM
same,GI50,[29],> 100 µM
same,TGI,[29],> 100 µM
same,CC50,[29]; [42],> 100 µM
same,GI50,[30],34.1 µM
same,TGI,[30],> 100 µM
same,CC50,[30]; [42],> 100 µM
same,GI50,[31],> 100 µM
same,TGI,[31],> 100 µM
same,CC50,[31]; [42],> 100 µM
same,inhibition of growth at 10 µM,[32],84.6%
same,inhibition of growth at 10 µM,[33],88.6%
same,inhibition of growth at 10 µM,[34],63.9%
same,inhibition of growth at 10 µM,[35],55.2%
same,inhibition of growth at 10 µM,[36],61.4%
same,inhibition of growth at 10 µM,[37],40.8%
same,inhibition of growth at 10 µM,[38],48.1%
same,inhibition of growth at 10 µM,[39],74.3%
same,inhibition of growth at 10 µM,[40],42.1%
same,inhibition of growth at 10 µM,[41],81.7%
